Experimental data reported in ChEMBL document CHEMBL4043298, “Discovery of a Potent (4 R,5 S)-4-Fluoro-5-methylproline Sulfonamide Transient Receptor Potential Ankyrin 1 Antagonist and Its Methylene Phosphate Prodrug Guided by Molecular Modeling” (J Med Chem, 2018).
≈ marks a conversion by molar mass, not a printed value.

Tests used:
[1] = molecular target: Transient receptor potential cation channel subfamily A member 1 (Homo sapiens, UniProt O75762); test: Inhibition of human TRPA1 expressed in HEK293 cells assessed as inhibition of cinnamaldehyde-induced Ca2+ influx preincubated for 20 mins followed by cinnamaldehyde induction by FLIPR assay; assay type: cell-based
[2] = Clearance in human liver microsomes; assay type: ADME, microsome
Summary of the method: (§1)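 Hepatic clearance predicted from human or rat liver microsome incubations.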

[3] = Clearance in rat liver microsomes; assay type: ADME, microsome; summary of the method: as §1
[4] = Lipophilicity, log D of the compound at pH 7.4; conditions: buffer
[5] = Kinetic solubility of the compound; assay type: physicochemical; conditions: read-out: Kinetic_solubility
[6] = molecular target: Transient receptor potential cation channel subfamily A member 1 (Rattus norvegicus, UniProt Q6RI86); test: Inhibition of rat TRPA1 expressed in HEK293 cells assessed as inhibition of cinnamaldehyde-induced Ca2+ influx preincubated for 20 mins followed by cinnamaldehyde induction by FLIPR assay; assay type: cell-based
[7] = molecular target: Transient receptor potential cation channel subfamily M member 8 (Homo sapiens, UniProt Q7Z2W7); test: Inhibition of human TRPM8
[8] = molecular target: Transient receptor potential cation channel subfamily V member 1 (Homo sapiens, UniProt Q8NER1); test: Inhibition of human TRPV1
hERG (KCNH2) = hERG (KCNH2) (Homo sapiens, UniProt Q12809); test: Inhibition of human ERG at 10 uM by patch clamp assay relative to control
Summary of the method: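 hERG potassium channel inhibition measured by automated patch clamp at a single concentration of 10 μM.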

[9] = Permeability across apical to basolateral side in MDCK cells; assay type: ADME, cell-based, Canis lupus familiaris; conditions: dog, read-out: permeability
[10] = Protein binding in human plasma; assay type: ADME, cell-free; conditions: read-out: PPB (converted)
[11] = Protein binding in rat plasma; assay type: ADME, cell-free; conditions: read-out: PPB (converted)
Rattus norvegicus [12] = test: Half life in rat at 1 mg/kg, iv; assay type: ADME, organism-based; conditions: in vivo
Rattus norvegicus [13] = test: Volume of distribution at steady state in rat at 1 mg/kg, iv; assay type: ADME, organism-based; conditions: in vivo
[14] = AUC (0 to 24 hrs) in rat at 1 mg/kg, po; assay type: ADME, organism-based; set-up: dose 1 mg/kg, time < 24 hr, route oral; conditions: in vivo
Summary of the method: (§2)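 Rat oral dose of 1 mg/kg in MCT vehicle (0.5% methylcellulose with 0.2% Tween 80 in water). Parent plasma exposure measured over 0–24 h. The target multiple is unbound Cmax divided by the rat TRPA1 IC50.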

[15] = AUC (0 to 24 hrs) in rat at 30 mg/kg, po; assay type: ADME, organism-based; set-up: dose 30 mg/kg, time < 24 hr, route oral; conditions: in vivo
Summary of the method: (§3)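 Rat oral dose of 30 or 100 mg/kg given as an amorphous suspension. Solid was dissolved in DMSO and precipitated into aqueous MCT, giving a final 15% DMSO/85% MCT. Plasma exposure measured over 0–24 h. The target multiple is unbound Cmax divided by the rat TRPA1 IC50.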

[16] = AUC (0 to 24 hrs) in rat at 100 mg/kg, po; assay type: ADME, organism-based; set-up: dose 100 mg/kg, time < 24 hr, route oral; conditions: in vivo; summary of the method: as §3
[17] = Cmax in rat at 1 mg/kg, po; assay type: ADME, organism-based; set-up: dose 1 mg/kg, route oral; conditions: in vivo; summary of the method: as §2
[18] = Cmax in rat at 30 mg/kg, po; assay type: ADME, organism-based; set-up: dose 30 mg/kg, route oral; conditions: in vivo; summary of the method: as §3
[19] = Cmax in rat at 100 mg/kg, po; assay type: ADME, organism-based; set-up: dose 100 mg/kg, route oral; conditions: in vivo; summary of the method: as §3
[20] = Oral bioavailability in rat at 1 mg/kg; assay type: ADME, organism-based; conditions: in vivo
[21] = Ratio of unbound Cmax in rat at 1 mg/kg, po to IC50 for rat TRPA1; summary of the method: as §2
[22] = Ratio of unbound Cmax in rat at 30 mg/kg, po to IC50 for rat TRPA1; summary of the method: as §3
[23] = Ratio of unbound Cmax in rat at 100 mg/kg, po to IC50 for rat TRPA1; summary of the method: as §3

Sequence of Transient receptor potential cation channel subfamily A member 1 (Homo sapiens, UniProt O75762) (O75762 whole entry): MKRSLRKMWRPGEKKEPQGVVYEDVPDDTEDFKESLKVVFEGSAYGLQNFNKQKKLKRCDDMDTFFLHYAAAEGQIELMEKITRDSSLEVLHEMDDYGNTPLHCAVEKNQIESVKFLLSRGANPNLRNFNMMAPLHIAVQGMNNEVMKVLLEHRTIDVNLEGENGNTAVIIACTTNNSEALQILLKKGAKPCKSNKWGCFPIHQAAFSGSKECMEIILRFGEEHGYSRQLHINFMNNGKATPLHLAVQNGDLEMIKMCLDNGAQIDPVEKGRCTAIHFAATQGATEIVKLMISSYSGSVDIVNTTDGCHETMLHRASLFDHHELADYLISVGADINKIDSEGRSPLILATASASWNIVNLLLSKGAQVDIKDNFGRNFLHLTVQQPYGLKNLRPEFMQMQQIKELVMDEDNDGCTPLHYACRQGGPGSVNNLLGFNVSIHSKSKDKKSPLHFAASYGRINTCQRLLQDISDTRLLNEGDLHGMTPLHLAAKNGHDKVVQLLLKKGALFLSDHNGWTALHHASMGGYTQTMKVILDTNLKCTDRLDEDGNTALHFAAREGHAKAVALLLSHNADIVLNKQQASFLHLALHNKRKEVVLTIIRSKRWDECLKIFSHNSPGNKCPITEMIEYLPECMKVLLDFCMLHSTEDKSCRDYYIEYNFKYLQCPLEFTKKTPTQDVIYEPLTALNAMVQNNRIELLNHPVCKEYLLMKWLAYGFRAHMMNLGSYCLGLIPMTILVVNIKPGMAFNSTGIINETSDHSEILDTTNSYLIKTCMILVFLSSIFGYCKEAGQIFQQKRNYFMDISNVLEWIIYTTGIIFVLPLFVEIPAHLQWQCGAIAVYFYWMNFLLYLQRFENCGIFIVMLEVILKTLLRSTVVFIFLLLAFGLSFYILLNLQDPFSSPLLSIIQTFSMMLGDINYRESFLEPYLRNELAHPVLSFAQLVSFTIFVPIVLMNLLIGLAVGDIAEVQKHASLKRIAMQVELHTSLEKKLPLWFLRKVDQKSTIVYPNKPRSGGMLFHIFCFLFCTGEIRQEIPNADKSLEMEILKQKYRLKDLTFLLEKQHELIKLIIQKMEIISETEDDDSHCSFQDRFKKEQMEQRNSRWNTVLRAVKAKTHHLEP
Sequence of hERG (KCNH2) (Q12809 whole entry): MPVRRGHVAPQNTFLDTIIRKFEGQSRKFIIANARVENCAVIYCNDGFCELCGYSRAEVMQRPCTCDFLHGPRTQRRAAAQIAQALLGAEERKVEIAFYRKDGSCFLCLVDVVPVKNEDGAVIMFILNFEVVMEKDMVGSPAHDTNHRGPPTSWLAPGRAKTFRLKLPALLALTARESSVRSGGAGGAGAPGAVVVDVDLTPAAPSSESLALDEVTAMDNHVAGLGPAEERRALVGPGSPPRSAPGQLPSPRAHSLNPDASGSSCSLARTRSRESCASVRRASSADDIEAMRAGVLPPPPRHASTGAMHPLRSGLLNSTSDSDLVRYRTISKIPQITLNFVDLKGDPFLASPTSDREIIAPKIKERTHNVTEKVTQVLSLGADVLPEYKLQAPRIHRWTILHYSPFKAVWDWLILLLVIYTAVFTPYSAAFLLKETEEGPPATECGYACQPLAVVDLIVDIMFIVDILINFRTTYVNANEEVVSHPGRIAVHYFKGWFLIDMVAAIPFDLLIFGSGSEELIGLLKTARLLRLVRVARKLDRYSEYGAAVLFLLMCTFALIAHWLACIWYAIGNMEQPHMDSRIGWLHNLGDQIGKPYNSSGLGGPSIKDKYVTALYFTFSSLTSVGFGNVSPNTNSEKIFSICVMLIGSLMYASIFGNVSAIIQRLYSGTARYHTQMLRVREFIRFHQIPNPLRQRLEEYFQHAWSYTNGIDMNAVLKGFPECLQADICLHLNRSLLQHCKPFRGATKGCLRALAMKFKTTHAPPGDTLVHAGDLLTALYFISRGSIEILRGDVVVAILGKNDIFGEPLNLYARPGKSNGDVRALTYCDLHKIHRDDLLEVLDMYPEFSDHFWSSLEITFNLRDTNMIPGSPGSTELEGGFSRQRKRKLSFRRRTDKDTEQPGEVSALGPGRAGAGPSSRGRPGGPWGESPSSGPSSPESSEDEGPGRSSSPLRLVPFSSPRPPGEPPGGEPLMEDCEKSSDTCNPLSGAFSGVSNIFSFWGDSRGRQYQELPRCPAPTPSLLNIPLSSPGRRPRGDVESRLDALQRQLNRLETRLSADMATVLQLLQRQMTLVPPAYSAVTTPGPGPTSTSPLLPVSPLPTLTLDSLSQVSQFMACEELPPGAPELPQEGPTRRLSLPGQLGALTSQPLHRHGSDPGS
Sequence of Transient receptor potential cation channel subfamily V member 1 (Q8NER1 whole entry): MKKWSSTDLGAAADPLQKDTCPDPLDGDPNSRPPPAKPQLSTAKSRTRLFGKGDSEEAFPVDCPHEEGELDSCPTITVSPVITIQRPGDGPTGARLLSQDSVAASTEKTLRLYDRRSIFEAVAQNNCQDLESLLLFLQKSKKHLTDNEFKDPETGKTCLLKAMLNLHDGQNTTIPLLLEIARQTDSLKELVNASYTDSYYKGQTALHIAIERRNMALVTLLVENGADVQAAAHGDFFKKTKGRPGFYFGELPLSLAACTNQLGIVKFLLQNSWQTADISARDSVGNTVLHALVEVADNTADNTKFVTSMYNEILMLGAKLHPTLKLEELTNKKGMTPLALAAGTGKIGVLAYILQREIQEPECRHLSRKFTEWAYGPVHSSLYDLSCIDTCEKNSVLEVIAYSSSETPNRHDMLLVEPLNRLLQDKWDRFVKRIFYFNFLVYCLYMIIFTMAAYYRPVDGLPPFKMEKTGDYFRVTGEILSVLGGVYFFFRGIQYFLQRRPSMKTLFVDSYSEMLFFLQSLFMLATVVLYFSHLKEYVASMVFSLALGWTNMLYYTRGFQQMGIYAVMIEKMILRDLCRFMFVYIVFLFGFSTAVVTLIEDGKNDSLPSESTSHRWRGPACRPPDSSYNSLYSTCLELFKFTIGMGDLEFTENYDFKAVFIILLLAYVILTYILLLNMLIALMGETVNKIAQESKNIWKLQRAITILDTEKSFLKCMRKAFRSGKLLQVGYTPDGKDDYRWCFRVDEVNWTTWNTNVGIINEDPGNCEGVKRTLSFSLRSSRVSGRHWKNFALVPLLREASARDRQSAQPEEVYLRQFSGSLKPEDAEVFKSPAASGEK
Sequence of Transient receptor potential cation channel subfamily A member 1 (Rattus norvegicus, UniProt Q6RI86) (Q6RI86 whole entry): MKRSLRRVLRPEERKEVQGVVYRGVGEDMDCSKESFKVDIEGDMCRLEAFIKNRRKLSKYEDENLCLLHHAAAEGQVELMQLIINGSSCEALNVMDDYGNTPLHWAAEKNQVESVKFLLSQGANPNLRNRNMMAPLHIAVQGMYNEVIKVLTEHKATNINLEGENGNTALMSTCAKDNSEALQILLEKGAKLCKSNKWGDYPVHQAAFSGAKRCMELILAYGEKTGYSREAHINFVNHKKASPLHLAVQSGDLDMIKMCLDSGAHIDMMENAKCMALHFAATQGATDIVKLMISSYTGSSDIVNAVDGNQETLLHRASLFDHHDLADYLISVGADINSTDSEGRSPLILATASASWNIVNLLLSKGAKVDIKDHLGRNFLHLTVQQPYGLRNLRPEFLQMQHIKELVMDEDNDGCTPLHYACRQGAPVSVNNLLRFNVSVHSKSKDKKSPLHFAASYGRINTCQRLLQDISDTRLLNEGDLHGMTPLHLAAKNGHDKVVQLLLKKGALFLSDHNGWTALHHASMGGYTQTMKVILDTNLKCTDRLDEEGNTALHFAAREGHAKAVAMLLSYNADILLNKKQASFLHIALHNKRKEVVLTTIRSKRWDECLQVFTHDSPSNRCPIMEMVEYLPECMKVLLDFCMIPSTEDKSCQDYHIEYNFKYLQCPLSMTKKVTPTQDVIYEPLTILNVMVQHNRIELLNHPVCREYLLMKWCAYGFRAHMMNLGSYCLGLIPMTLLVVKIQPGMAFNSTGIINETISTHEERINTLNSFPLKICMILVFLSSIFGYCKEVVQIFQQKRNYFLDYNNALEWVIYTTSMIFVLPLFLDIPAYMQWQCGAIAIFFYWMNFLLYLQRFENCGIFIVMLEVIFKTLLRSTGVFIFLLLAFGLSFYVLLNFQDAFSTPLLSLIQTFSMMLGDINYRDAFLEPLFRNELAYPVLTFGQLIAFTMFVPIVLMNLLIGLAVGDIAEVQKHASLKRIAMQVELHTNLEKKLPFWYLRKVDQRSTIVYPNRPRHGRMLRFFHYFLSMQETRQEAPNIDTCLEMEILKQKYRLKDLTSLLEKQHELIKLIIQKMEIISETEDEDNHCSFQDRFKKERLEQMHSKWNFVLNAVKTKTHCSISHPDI

| SMILES | IC50 [1] [nM] | CLhep predicted [2] [mL/min/kg] | CLhep predicted [3] [mL/min/kg] | logD [4] | solubility kinetic [5] [µM] | further results |
| --- | --- | --- | --- | --- | --- | --- |
| C[C@H]1[C@H](F)C[C@@H](C(=O)NCc2cc(-c3ccc(C(F)(F)F)nc3)ncn2)N1S(=O)(=O)c1ccc(F)cc1 | 179 | 10 | 19 | 2.7 | 2 (≈ 1.08 µg/mL) | – |
| C[C@H]1[C@H](F)C[C@@H](C(=O)NCc2c(F)cnc(-c3cnc(C(F)(F)F)nc3)c2F)N1S(=O)(=O)c1ccc(F)cc1 | 328 | 14 | 36 | 2.5 | 8 (≈ 4.62 µg/mL) | – |
| C[C@H]1[C@H](F)C[C@@H](C(=O)NCc2cc(-c3cnc(C(F)(F)F)cn3)ncn2)N1S(=O)(=O)c1ccc(F)cc1 | – | 14 | 18 | 2.3 | 18 (≈ 9.76 µg/mL) | – |
| O=C(NCc1cc(-c2ccc(C(F)(F)F)nc2)ncn1)[C@@H]1C[C@@H](F)CN1S(=O)(=O)c1ccc(F)cc1 | 1200 | 5 | 10 | 2.4 | – | – |
| C[C@H]1[C@H](F)C[C@@H](C(=O)NCc2cc(-c3cnc(C(F)(F)F)nc3)c(F)cn2)N1S(=O)(=O)c1ccc(F)cc1 | 33 | 13 | 18 | 2.6 | 84 (≈ 47 µg/mL) | – |
| C[C@H]1CC[C@@H](C(=O)NCc2cc(-c3ccc(C(F)(F)F)nc3)ncn2)N1S(=O)(=O)c1ccc(F)cc1 | 13 | 19 | 47 | 2.9 | – | – |
| C[C@H]1[C@H](F)C[C@@H](C(=O)NCc2cc(-c3cnc(C(F)(F)F)nc3)nc(C3CC3)n2)N1S(=O)(=O)c1ccc(F)cc1 | 5 | 10 | 22 | 3.8 | < 1 | – |
| O=C(NCc1cc(-c2ccc(C(F)(F)F)nc2)ncn1)[C@@H]1CCN1S(=O)(=O)c1ccc(F)cc1 | 1500 | 10 | 27 | 2.4 | – | – |
| C[C@@H]1CC[C@@H](C(=O)NCc2cc(-c3ccc(C(F)(F)F)nc3)ncn2)N1S(=O)(=O)c1ccc(F)cc1 | 239 | 19 | 30 | 4.3 | – | – |
| C[C@H]1[C@H](F)C[C@@H](C(=O)NCc2cc(-c3cnc(C(F)(F)F)nc3)c(C#N)cn2)N1S(=O)(=O)c1ccc(F)cc1 | 96 | 17 | 25 | 2.3 | 123 (≈ 69.7 µg/mL) | – |
| C[C@H]1[C@H](F)C[C@@H](C(=O)NCc2cc(-c3cnc(C(F)(F)F)nc3)c(Cl)cn2)N1S(=O)(=O)c1ccc(F)cc1 | 13 | 15 | 21 | 2.5 | 8 (≈ 4.61 µg/mL) | – |
| C[C@H]1[C@H](F)C[C@@H](C(=O)NCc2cc(-c3cnc(C(F)(F)F)nc3)ncn2)N1S(=O)(=O)c1ccc(F)cc1 | 64 | 11 | 18 | 2.5 | 53 (≈ 28.8 µg/mL) | – |
| O=C(NCc1cc(-c2ccc(C(F)(F)F)nc2)ncn1)[C@@H]1CCCCN1S(=O)(=O)c1ccc(F)cc1 | 2300 | 18 | 46 | 3.4 | – | – |
| C[C@H]1[C@H](F)C[C@@H](C(=O)NCc2cc(-c3cnc(C(F)(F)F)nc3)ncc2F)N1S(=O)(=O)c1ccc(F)cc1 | 8 | 10 | 17 | 2.6 | < 1 | IC50 [6]: 36 nM; IC50 [7]: > 20000 nM; IC50 [8]: > 20000 nM; inhibition at 10 µM (hERG (KCNH2)): 14.3%; Papp A→B [9]: 11.2 ×10⁻⁶ cm/s; fraction unbound [10]: 0.02; fraction unbound [11]: 0.028; t1/2 (Rattus norvegicus [12]): 7.5 h; Vdss (Rattus norvegicus [13]): 7.5 L/kg; AUC(0-t) at 24 h [14]: 0.56 µM·h; AUC(0-t) at 24 h [15]: 32.8 µM·h; AUC(0-t) at 24 h [16]: 39.6 µM·h; Cmax [17]: 30 nM; Cmax [18]: 2330 nM; Cmax [19]: 2510 nM; bioavailability [20]: 12%; Ratio [21]: 0.02; Ratio [22]: 1.81; Ratio [23]: 1.95 |
| O=C(NCc1cc(-c2ccc(C(F)(F)F)nc2)ncn1)[C@@H]1C[C@H](F)CN1S(=O)(=O)c1ccc(F)cc1 | 4400 | 7 | 40 | 1.8 | – | – |
| C[C@H]1[C@H](F)C[C@@H](C(=O)NCc2cc(-c3cnc(C(F)(F)F)nc3)ncc2C#N)N1S(=O)(=O)c1ccc(F)cc1 | 10 | 9 | 16 | – | 14 (≈ 7.93 µg/mL) | – |
| C[C@H]1[C@H](F)C[C@@H](C(=O)NCc2ccnc(-c3cnc(C(F)(F)F)nc3)c2)N1S(=O)(=O)c1ccc(F)cc1 | – | 12 | 25 | 3 | < 1 | – |
| C[C@H]1[C@H](F)C[C@@H](C(=O)NCc2cc(-c3cnc(C(F)(F)F)nc3)ncc2Cl)N1S(=O)(=O)c1ccc(F)cc1 | 5 | 11 | 20 | – | < 1 | – |
| C[C@H]1[C@H](F)C[C@@H](C(=O)NCc2cc(-c3cnc(C(F)(F)F)nc3)ccn2)N1S(=O)(=O)c1ccc(F)cc1 | – | 16 | 18 | 3.3 | 132 (≈ 71.5 µg/mL) | – |
| O=C(NCc1cc(-c2ccc(C(F)(F)F)nc2)ncn1)[C@@H]1CCCN1S(=O)(=O)c1ccc(F)cc1 | 154 | 16 | 43 | 2.7 | – | – |
